Test results from ChEMBL document CHEMBL4422632, “Design of Novel Inhibitors of Human Thymidine Phosphorylase: Synthesis, Enzyme Inhibition, in Vitro Toxicity, and Impact on Human Glioblastoma Cancer” (J Med Chem, 2019).
pIC50: −log10 of the molar value. Active and inactive are the calls of the source. The rule behind the calls is not given here.

What was measured:
[1] = Cytotoxicity against human U87MG cells assessed as cell viability at 50 uM after 72 hrs by neutral red uptake-based assay relative to control; parameters: species or system U-87MG ATCC; conditions: read-out: Activity
Procedure, shortened: (§1)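 Cells kept in DMEM with 10% heat-inactivated FBS, 1% penicillin-streptomycin and 0.1% fungizone at 37 °C, 5% CO₂. U-87 MG seeded at 2 x 10^3 cells/well, RAW 264.7 at 5 x 10^2, adhered 24 h, then exposed 72 h. MTT: 1 mg/mL for 3 h, formazan in DMSO, A595. NRU: 25 μg/mL dye, 3 h, ethanol:acetic acid:water desorb. Untreated wells = 100%; three to five independent experiments in triplicate.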

[2] = Cytotoxicity against human HaCaT cells assessed as cell viability at 500 uM after 72 hrs by neutral red uptake-based assay relative to control; conditions: read-out: Activity
Procedure, shortened: (§2)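 Cells grown in DMEM with 10% FBS at 37 °C, 5% CO₂; seeded 2 x 10³ cells/well, adhered 24 h, then exposed 72 h. MTT: 1 mg/mL for 3 h, formazan in DMSO, absorbance 595 nm. NRU: neutral red 25 µg/mL in serum-free medium for 3 h, desorbed in ethanol:acetic acid:water. Viability as % of untreated control; mean ± SEM of three to five independent experiments in triplicate.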

[3] = Cytotoxicity against mouse RAW264.7 cells assessed as cell viability at 50 uM after 72 hrs by neutral red uptake-based assay relative to control; conditions: read-out: Activity; procedure, shortened: as §1
[4] = target: Cytochrome P450 2C19 (Homo sapiens, UniProt P33261); test: Inhibition of CYP2C19 in human liver microsomes by HPLC-MS/MS analysis; type: ADME
Cytochrome P450 2C19, sequence (P33261 whole entry): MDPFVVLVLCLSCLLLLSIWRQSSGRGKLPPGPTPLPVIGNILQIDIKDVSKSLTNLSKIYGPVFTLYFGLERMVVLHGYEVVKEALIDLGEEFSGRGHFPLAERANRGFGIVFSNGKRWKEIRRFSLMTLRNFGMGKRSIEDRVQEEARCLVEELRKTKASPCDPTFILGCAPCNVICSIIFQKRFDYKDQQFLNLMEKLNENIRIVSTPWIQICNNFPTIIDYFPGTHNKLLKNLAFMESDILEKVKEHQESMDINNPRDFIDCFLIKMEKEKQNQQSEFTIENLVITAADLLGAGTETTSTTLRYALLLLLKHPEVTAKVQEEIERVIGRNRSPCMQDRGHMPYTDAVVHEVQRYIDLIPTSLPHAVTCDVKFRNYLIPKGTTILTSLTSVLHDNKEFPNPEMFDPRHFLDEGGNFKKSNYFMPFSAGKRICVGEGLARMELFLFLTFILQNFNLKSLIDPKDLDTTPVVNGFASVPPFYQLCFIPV

[5] = Cytotoxicity against mouse RAW264.7 cells assessed as cell viability at 500 uM after 72 hrs by neutral red uptake-based assay relative to control; conditions: read-out: Activity; procedure, shortened: as §1
[6] = AUCt in CF1 mouse at 50 mg/kg, ip by non-compartmental analysis; type: ADME, organism-based; conditions: in vivo
Procedure, shortened: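 Male CF1 mice received a single ip injection of 50 mg/kg in 0.9% saline; 3 animals per time point, killed 0.03, 0.08, 0.25, 0.5, 1 and 2 h after dosing; blood collected in heparin tubes.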

[7] = tested on: HepG2; test: Genotoxicity in human HepG2 cells assessed as induction of DNA-strand breaks at 1000 uM after 24 hrs by alkaline comet assay; type: toxicity, cell-based; conditions: hepg2, 24 h
Procedure, shortened: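 HepG2 seeded at 5 x 10^4 cells/well for 24 h, then exposed 24 h at 250, 500 and 1,000 μM. Alkaline comet assay: lysis 24 h, unwinding in 300 mM NaOH/1 mM EDTA (pH > 13) at 4 °C for 20 min, electrophoresis 20 min at 25 V, silver staining. MMS 100 µM as positive control. 100 cells scored 0–4 for a damage index of 0–400. Mean ± SEM of three experiments.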

[8] = Cytotoxicity against human HepG2 cells assessed as cell viability at 500 uM after 72 hrs by MTT assay relative to control; type: cell-based; conditions: read-out: Activity; procedure, shortened: as §2
[9] = Cytotoxicity against human U87MG cells assessed as cell viability at 100 uM after 72 hrs by MTT assay relative to control; type: cell-based, U-87MG ATCC; conditions: read-out: Activity; procedure, shortened: as §2
[10] = Cytotoxicity against African green monkey Vero cells assessed as cell viability at 500 uM after 72 hrs by MTT assay relative to control; type: cell-based; conditions: chlorocebus sabaeus, read-out: Activity; procedure, shortened: as §2
[11] = Cytotoxicity against mouse RAW264.7 cells assessed as cell viability at 100 uM after 72 hrs by MTT assay relative to control; type: cell-based; conditions: read-out: Activity; procedure, shortened: as §1
[12] = Cytotoxicity against human U87MG cells assessed as cell viability at 500 uM after 72 hrs by MTT assay relative to control; type: cell-based, U-87MG ATCC; conditions: read-out: Activity; procedure, shortened: as §1
[13] = Cytotoxicity against human HepG2 cells assessed as cell viability at 25 uM after 72 hrs by MTT assay relative to control; type: cell-based; conditions: read-out: Activity; procedure, shortened: as §2
[14] = Cytotoxicity against human HaCaT cells assessed as cell viability at 100 uM after 72 hrs by neutral red uptake-based assay relative to control; conditions: read-out: Activity; procedure, shortened: as §2
[15] = Cytotoxicity against human HaCaT cells assessed as cell viability at 50 uM after 72 hrs by neutral red uptake-based assay relative to control; conditions: read-out: Activity; procedure, shortened: as §2
[16] = Cytotoxicity against human U87MG cells assessed as cell viability at 100 uM after 72 hrs by neutral red uptake-based assay relative to control; parameters: species or system U-87MG ATCC; conditions: read-out: Activity; procedure, shortened: as §2
[17] = tested on: U-87 MG; test: Anti-angiogenic activity in tumor of human U87MG cells xenografted in nude BALB/c mouse assessed as reduction in number of blood vessels at 50 mg/kg, ip administered for 14 days by hematoxylin and eosin-staining based light microscopy; type: functional, organism-based; conditions: U-87MG ATCC
Procedure, shortened: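 U-87 MG flank xenografts (5 x 10⁵ cells) in male nude mice; ip treatment daily from about 50 mm³ for 14 days, with temozolomide at 50 mg/kg/day in the co-treatment arm. Vessel density counted on HE-stained 3 µm sections by hot-spot method, mean of four fields per tumor at x200, avoiding gross haemorrhage. One-way ANOVA/Dunnett.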

[18] = Cytotoxicity against human HepG2 cells assessed as cell viability at 100 uM after 72 hrs by MTT assay relative to control; type: cell-based; conditions: read-out: Activity; procedure, shortened: as §2
[19] = Cytotoxicity against human HaCaT cells assessed as cell viability at 25 uM after 72 hrs by neutral red uptake-based assay relative to control; conditions: read-out: Activity; procedure, shortened: as §2
[20] = Elimination rate constant in CF1 mouse at 50 mg/kg, ip by non-compartmental analysis; type: ADME, organism-based; conditions: in vivo
[21] = Tmax in CF1 mouse at 50 mg/kg, ip by non-compartmental analysis; type: ADME, organism-based; conditions: in vivo
[22] = Cytotoxicity against human HaCaT cells assessed as cell viability at 25 uM after 72 hrs by MTT assay relative to control; type: cell-based; conditions: read-out: Activity; procedure, shortened: as §2
[23] = target: Cytochrome P450 3A4 (Homo sapiens, UniProt P08684); test: Inhibition of CYP3A4 in human liver microsomes by HPLC-MS/MS analysis; type: ADME
Cytochrome P450 3A4, sequence (P08684 whole entry): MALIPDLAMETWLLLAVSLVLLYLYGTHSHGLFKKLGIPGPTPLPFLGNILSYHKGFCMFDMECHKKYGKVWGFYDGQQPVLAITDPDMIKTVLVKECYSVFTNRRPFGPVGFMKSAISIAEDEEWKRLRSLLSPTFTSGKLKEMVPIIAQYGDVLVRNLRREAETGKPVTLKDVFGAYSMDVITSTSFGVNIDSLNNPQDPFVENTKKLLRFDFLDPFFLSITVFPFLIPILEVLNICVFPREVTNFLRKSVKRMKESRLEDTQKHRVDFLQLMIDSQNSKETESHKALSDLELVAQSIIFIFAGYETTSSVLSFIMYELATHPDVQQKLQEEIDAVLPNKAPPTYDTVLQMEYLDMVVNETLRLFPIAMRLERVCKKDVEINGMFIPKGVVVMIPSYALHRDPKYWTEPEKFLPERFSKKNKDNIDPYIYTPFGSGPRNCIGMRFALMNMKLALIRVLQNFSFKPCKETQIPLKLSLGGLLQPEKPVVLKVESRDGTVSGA

[24] = tested on: U-87 MG; test: Antitumor activity against human U87MG cells xenografted in BALB/c nude mouse assessed as tumor growth inhibition 50 mg/kg/day, ip administered for 14 days co-treated with temozolamide; type: functional, organism-based; conditions: U-87MG ATCC
Procedure, shortened: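 5 x 10⁵ U-87 MG cells implanted subcutaneously in right flank of male BALB/c nude mice; at about 50 mm³, randomized to saline or ip 50 mg/kg/day, with temozolomide 50 mg/kg/day in the combination arm, for 14 days. Relative tumor volume = volume on day / day 0; TGI on day 14 = [1 − RTV treated/RTV control] x 100. Two-way ANOVA with Bonferroni.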

[25] = Cytotoxicity against mouse RAW264.7 cells assessed as cell viability at 25 uM after 72 hrs by MTT assay relative to control; type: cell-based; conditions: read-out: Activity; procedure, shortened: as §1
[26] = Half life in human liver S9 fraction at 2 uM up to 30 mins in presence of NADPH by HPLC-MS/MS analysis; type: ADME, subcellular
[27] = Cytotoxicity against human U87MG cells assessed as cell viability at 1000 uM after 72 hrs by MTT assay relative to control; type: cell-based, U-87MG ATCC; conditions: read-out: Activity; procedure, shortened: as §2
[28] = Cytotoxicity against African green monkey Vero cells assessed as cell viability at 100 uM after 72 hrs by MTT assay relative to control; type: cell-based; conditions: chlorocebus sabaeus, read-out: Activity; procedure, shortened: as §2
[29] = Cytotoxicity against African green monkey Vero cells assessed as cell viability at 50 uM after 72 hrs by MTT assay relative to control; type: cell-based; conditions: chlorocebus sabaeus, read-out: Activity; procedure, shortened: as §2
[30] = Cytotoxicity against human HaCaT cells assessed as cell viability at 500 uM after 72 hrs by MTT assay relative to control; type: cell-based; conditions: read-out: Activity; procedure, shortened: as §2

Compound `O=c1[nH]c(CNC(CO)CO)c(I)c(=O)[nH]1` has a viability at 72 h, 50 µM [1] of 101%, a viability at 72 h, 500 µM [2] of 95% and a viability at 72 h, 50 µM [3] of 102%. The pIC50 [4] was < 4.00, the viability at 72 h, 500 µM [5] was 82% and the AUC(0-t) [6] was 16900 ng·h/mL. For the same compound, the Activity [7] was “Non-Toxic”, the viability at 72 h, 500 µM [8] was 94% and the viability at 72 h, 100 µM [9] was 96%. The viability at 72 h, 500 µM [10] was 84%, the viability at 72 h, 100 µM [11] was 99% and the viability at 72 h, 500 µM [12] was 89%. The viability at 72 h, 25 µM [13] was 103%, the viability at 72 h, 100 µM [14] was 104% and the viability at 72 h, 50 µM [15] was 110%. For the same compound, the viability at 72 h, 100 µM [16] was 104%, the Activity [17] was “Active” and the viability at 72 h, 100 µM [18] was 100%. The viability at 72 h, 25 µM [19] was 100%, the k el [20] was 0.000383 s⁻¹ and the Tmax [21] was 4.8 min. For the same compound, the viability at 72 h, 25 µM [22] was 105%, the pIC50 [23] was < 4.00 and the TGI [24] was “Active”. For the same compound, the viability at 72 h, 25 µM [25] was 103%, the half-life at 2 µM [26] was 28.1 min and the viability at 72 h, 1000 µM [27] was 83%. For the same compound, the viability at 72 h, 100 µM [28] was 96%, the viability at 72 h, 50 µM [29] was 97% and the viability at 72 h, 500 µM [30] was 93%.
